As a reminder, the IC50 is the concentration needed to halve the response being measured. As usually defined, the bioavailability is the share of a dose that reaches the circulation, judged against a reference dose that is usually intravenous. Low values mean little systemic uptake, high ones much systemic uptake. A word on the half-life: it is the time in which the quantity being followed falls by half. High values mean slow loss, low ones fast loss. Usually clearance stands for the volume of plasma or blood freed of the substance per unit of time. In general, AUC refers to the area under the concentration-time curve, a measure of exposure. Lower therefore signals less exposure.

Each structure is given as a SMILES string.

The target of data set [1] is Human immunodeficiency virus type 1 integrase (Human immunodeficiency virus 1, UniProt Q7ZJM1). Put plainly: Inhibition of HIV1 recombinant integrase strand transfer activity.
Data set [2] has as its system Human immunodeficiency virus 1. Put plainly: Antiviral activity against HIV1 3B infected in human MT4 cells after 3 days by ELISA in presence of 50% normal human serum. The following applies: Human immunodeficiency virus 1, 3B, MT4, 72 h; read-out: CIC95. In kind it is functional. Put shortly: (§1)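 HIV-1 infection spread was measured in cell culture (spread assay) under low-serum (10% fetal bovine serum) or high-serum (50% normal human serum) conditions.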

For data set [3], the system named is Human immunodeficiency virus 1. Put plainly: Antiviral activity against HIV1 3B infected in human MT4 cells after 3 days by ELISA in presence of 10% fetal bovine serum. In kind it is functional. The following applies: Human immunodeficiency virus 1, 3B, MT4, 72 h; read-out: CIC95. Put shortly:
as §1

The subject of data set [4] is MT4. The experiment in a line: Cytotoxicity against human MT4 cells assessed as morphological changes up to 50 uM after 4 days. In kind it is cell-based. The conditions noted are these: mt4, 96 h.
The nature of data set [5]: Oral bioavailability in rat at 3 mg/kg. In kind it is ADME, organism-based. The following applies: in vivo. The gist of the method: (§2)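 Rats were dosed at 3 mg/kg both intravenously and orally, and the plasma PK profile was obtained. Parameters were AUC, plasma half-life and oral bioavailability (F%). Plasma clearance was taken from the IV dose.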
A short description of data set [6]: Half life in rat plasma at 3 mg/kg, iv and po. In kind it is ADME, organism-based. More on the design: dose 3 mg/kg, route oral. Put shortly:
as §2

Data set [7] in a line: Plasma clearance in rat at 3 mg/kg, iv. In kind it is ADME, organism-based. More on the design: dose 3 mg/kg, route intravenous. The gist of the method: as §2
The subject of data set [8] is Rattus norvegicus. Put plainly: AUC in rat plasma at 3 mg/kg, iv and po. Further details: dose 3 mg/kg, route oral. The conditions noted are these: in vivo. In kind it is ADME, organism-based. The gist of the method:
as §2

Sequence of Human immunodeficiency virus type 1 integrase (Q7ZJM1 whole entry): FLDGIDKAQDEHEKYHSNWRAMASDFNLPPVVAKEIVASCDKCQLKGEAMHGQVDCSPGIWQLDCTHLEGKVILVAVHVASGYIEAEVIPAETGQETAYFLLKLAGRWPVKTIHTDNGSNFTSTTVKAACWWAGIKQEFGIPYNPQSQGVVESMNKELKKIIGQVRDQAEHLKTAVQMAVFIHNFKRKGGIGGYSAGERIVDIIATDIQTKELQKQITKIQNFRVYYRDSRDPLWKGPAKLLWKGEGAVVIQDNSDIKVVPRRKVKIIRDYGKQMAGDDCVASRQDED

As to `O=C(NCc1ccc(F)cc1)c1nc2ccccn2c(=O)c1O`, in data set [1], the IC50 was 22 nM.
In the case of `CCN(C(=O)CN(C)C)c1cccn2c(=O)c(O)c(C(=O)NCc3ccc(F)cc3)nc12`, the IC95 in data set [2] and in data set [3] was over 1000 nM in each case. Moreover, in data set [1], the IC50 is 185 nM. In addition, in data set [4], the Activity result is “Non-toxic”.
As to `CCN(C(=O)C(=O)N1CCOCC1)c1cccn2c(=O)c(O)c(C(=O)NCc3ccc(F)cc3)nc12`, the IC95 was found to be 250 nM in data set [2] and 31 nM in data set [3]. Also, the IC50 in data set [1] is 25 nM. Further, the Activity result in data set [4] is listed as “Non-toxic”.
For the compound `CCN(CC)C(=O)C(=O)N(CC)c1cccn2c(=O)c(O)c(C(=O)NCc3ccc(F)cc3)nc12`, the IC95 came to 125 nM in data set [2] and 62 nM in data set [3]. Moreover, the IC50 in data set [1] worked out at 19 nM. In addition, in data set [4], the Activity entry is on record as “Non-toxic”.
The like results for `CCN(C(=O)C(=O)N1CCCC1)c1cccn2c(=O)c(O)c(C(=O)NCc3ccc(F)cc3)nc12` were, in that order, 1000 nM, 31 nM, 21 nM and “Non-toxic”.
Take `CNc1cccn2c(=O)c(O)c(C(=O)NCc3ccc(F)cc3)nc12`: the IC50 in data set [1] was determined as 130 nM.
Consider `CC(=O)N1CCN(Cc2cccn3c(=O)c(O)c(C(=O)NCc4ccc(F)cc4)nc23)CC1`, for which the IC50 in data set [1] is 185 nM.
For `CC(C)N(C(=O)C(=O)N(C)C)c1cccn2c(=O)c(O)c(C(=O)NCc3ccc(F)cc3)nc12`, the IC95 in data set [2] is over 1000 nM; in data set [3], 62 nM. The IC50 in data set [1] is 21 nM. Moreover, the Activity result in data set [4] is “Non-toxic”.
In the case of `O=C(NCc1cccn2c(=O)c(O)c(C(=O)NCc3ccc(F)cc3)nc12)c1ccccc1`, in data set [1], the IC50 is 24 nM.
Regarding `Cc1cccn2c(=O)c(O)c(C(=O)NCc3ccc(F)cc3)nc12`, the IC50 in data set [1] amounted to 9 nM.
In the case of `CCN(C(=O)c1ccccn1)c1cccn2c(=O)c(O)c(C(=O)NCc3ccc(F)cc3)nc12`, the IC95 in data set [2] was determined as 1000 nM; in data set [3], 250 nM. Besides, the IC50 in data set [1] was determined as 21 nM. Further, in data set [4], the Activity entry was “Non-toxic”.
`O=C(Nc1cccn2c(=O)c(O)c(C(=O)NCc3ccc(F)cc3)nc12)c1ccccc1`: the IC50 in data set [1] stood at 18 nM.
As to `CCNc1cccn2c(=O)c(O)c(C(=O)NCc3ccc(F)cc3)nc12`, the values for the IC95 in data set [2] and in data set [3] were over 1000 nM and 1250 nM, respectively. Also, in data set [1], the IC50 was 36 nM. Moreover, in data set [4], the Activity result is “Non-toxic”.
`CCCN(C(=O)C(=O)N(C)C)c1cccn2c(=O)c(O)c(C(=O)NCc3ccc(F)cc3)nc12`: the IC95 in data set [2] was determined as 500 nM; in data set [3] it was 31 nM. Also, in data set [1], the IC50 turned out to be 18 nM. In data set [4], the Activity result is “Non-toxic”.
The like results for `CN(C)C(=O)C(=O)N(C)c1cccn2c(=O)c(O)c(C(=O)NCc3ccc(F)cc3)nc12` were, in that order, 500 nM, 125 nM, 26 nM and “Non-toxic”.
Turning to `CCN(C(=O)CN1CCOCC1)c1cccn2c(=O)c(O)c(C(=O)NCc3ccc(F)cc3)nc12`, the IC95 in data set [2] and in data set [3] was over 1000 nM in each case. The half-maximal inhibitory concentration (IC50) in data set [1] came to 23 nM. In addition, the Activity entry in data set [4] is listed as “Non-toxic”.
As to `CCN(C(=O)C(=O)N1CCN(C)CC1)c1cccn2c(=O)c(O)c(C(=O)NCc3ccc(F)cc3)nc12`, the IC95 is 500 nM in data set [2] and 125 nM in data set [3]. Also, the IC50 in data set [1] worked out at 21 nM. Moreover, the Activity entry in data set [4] is “Non-toxic”.
The compound `CCN(C(=O)C(=O)N(C)C)c1cccn2c(=O)c(O)c(C(=O)NCc3ccc(F)cc3)nc12` displayed a bioavailability in data set [5] of 40%. The IC95 in data set [2] was 250 nM; in data set [3], 62 nM. Also, the half-life in data set [6] is 4.5 h. Further, the IC50 in data set [1] was 36 nM. This compound registered a clearance in data set [7] of 24 mL/min/kg. The Activity result in data set [4] is listed as “Non-toxic”. Besides, in data set [8], the AUC worked out at 2.9 µM·h.
`CCN(C(=O)c1ccncc1)c1cccn2c(=O)c(O)c(C(=O)NCc3ccc(F)cc3)nc12`: the IC95 in data set [2] and in data set [3] was over 1000 nM each time. Besides, the IC50 in data set [1] worked out at 50 nM. For the same compound, in data set [4], the Activity result is on record as “Non-toxic”.
On to `CN(C)c1cccn2c(=O)c(O)c(C(=O)NCc3ccc(F)cc3)nc12`, for which the IC50 in data set [1] was found to be 70 nM.
In the case of `CCN(C(=O)c1ccno1)c1cccn2c(=O)c(O)c(C(=O)NCc3ccc(F)cc3)nc12`, the figures for the IC95 in data set [2] and in data set [3] were over 1000 nM and 500 nM, respectively. Further, the IC50 in data set [1] turned out to be 18 nM. The Activity result in data set [4] is recorded as “Non-toxic”.
Turning to `CCN(C(=O)c1cscn1)c1cccn2c(=O)c(O)c(C(=O)NCc3ccc(F)cc3)nc12`, the figures for the IC95 in data set [2] and in data set [3] were over 1000 nM and 250 nM, respectively. Moreover, in data set [1], the IC50 amounted to 21 nM. Also, the Activity result in data set [4] is reported as “Non-toxic”.
Take `O=C(NCc1ccc(F)cc1)c1nc2c(CN3CCOCC3)cccn2c(=O)c1O`: the IC50 in data set [1] was found to be 170 nM.
For `CCN(C(=O)c1nnc(C)o1)c1cccn2c(=O)c(O)c(C(=O)NCc3ccc(F)cc3)nc12`, the IC95 in data set [2] is over 1000 nM; in data set [3] it was 500 nM. Moreover, the IC50 in data set [1] came to 50 nM. Further, the Activity entry in data set [4] was “Non-toxic”.
